Data published in ChEMBL document CHEMBL2057101, “Fluorocyclines. 2. Optimization of the C-9 side-chain for antibacterial activity and oral efficacy” (J Med Chem, 2012).
In brackets after ≈: the same amount, converted by molar mass.

Tests used:
Assay type in all cases: functional
[1] = test system: Streptococcus pneumoniae; test: Antibacterial activity against Streptococcus pneumoniae ATCC 49619 isolate 106
In short: (§1)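 MIC by broth microdilution in liquid medium per CLSI, in cation-adjusted Mueller Hinton broth made fresh and held at 4 °C before testing. Horse blood (defibrinated) added to the medium where appropriate. Runs were accepted only when the comparator antibiotics and ATCC QC strains fell within their recommended ranges.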

[2] = test system: Streptococcus pneumoniae; test: Antibacterial activity against tetracycline-resistant Streptococcus pneumoniae isolate 160 expressing tetM gene
[3] = test system: Escherichia coli; test: Antibacterial activity against Escherichia coli ATCC 25922 isolate 107; in short: as §1
[4] = test system: Staphylococcus aureus; test: Antibacterial activity against tetracycline-resistant Staphylococcus aureus isolate SA158 expressing TetK gene
[5] = test system: Escherichia coli; test: Antibacterial activity against Escherichia coli isolate EC155 expressing tetA gene; in short: as §1
[6] = test system: Staphylococcus aureus; test: Antibacterial activity against tetracycline-susceptible Staphylococcus aureus ATCC 13709 Smith isolate SA100
In short: (§2)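 Broth microdilution MIC following CLSI methods in cation-adjusted Mueller Hinton broth, prepared fresh and held at 4 °C before testing. Defibrinated horse blood added to the medium where appropriate. Runs accepted when quality control ranges for comparator antibiotics and ATCC QC strains were met.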

[7] = test system: Staphylococcus aureus; test: Antibacterial activity against tetracycline-resistant Staphylococcus aureus isolate SA161 expressing TetM gene; in short: as §2
[8] = test system: Klebsiella pneumoniae; test: Antibacterial activity against Klebsiella pneumoniae ATCC 13883; in short: as §1

| Structure (SMILES) | MIC [1] [µg/mL] | MIC [2] [µg/mL] | MIC [3] [µg/mL] | MIC [4] [µg/mL] | MIC [5] [µg/mL] | MIC [6] [µg/mL] | MIC [7] [µg/mL] | MIC [8] [µg/mL] |
| --- | --- | --- | --- | --- | --- | --- | --- | --- |
| CN(C)[C@@H]1C(O)=C(C(N)=O)C(=O)[C@@]2(O)C(O)=C3C(=O)c4c(O)c(NC(=O)CNC(C)(C)C)cc(F)c4C[C@H]3C[C@@H]12 | 0.016 (≈ 0.0285 µM) | 0.016 (≈ 0.0285 µM) | 0.25 (≈ 0.446 µM) | 0.063 (≈ 0.112 µM) | 2 (≈ 3.57 µM) | 0.25 (≈ 0.446 µM) | 0.25 (≈ 0.446 µM) | 1 (≈ 1.78 µM) |
| CN(C)[C@@H]1C(O)=C(C(N)=O)C(=O)[C@@]2(O)C(O)=C3C(=O)c4c(O)c(NC(=O)[C@H]5CCCN5C)cc(F)c4C[C@H]3C[C@@H]12 | 0.25 (≈ 0.448 µM) | 0.25 (≈ 0.448 µM) | 2 (≈ 3.58 µM) | 2 (≈ 3.58 µM) | 16 (≈ 28.6 µM) | 2 (≈ 3.58 µM) | 2 (≈ 3.58 µM) | 4 (≈ 7.16 µM) |
| CC(C)N1CCC[C@H]1C(=O)Nc1cc(F)c2c(c1O)C(=O)C1=C(O)[C@]3(O)C(=O)C(C(N)=O)=C(O)[C@@H](N(C)C)[C@@H]3C[C@@H]1C2 | ≤ 0.016 | ≤ 0.016 | 2 (≈ 3.41 µM) | 0.25 (≈ 0.426 µM) | 8 (≈ 13.6 µM) | 0.5 (≈ 0.852 µM) | 1 (≈ 1.7 µM) |  |
| CN(C)[C@@H]1C(O)=C(C(N)=O)C(=O)[C@@]2(O)C(O)=C3C(=O)c4c(O)c(NC(=O)[C@@H]5C[C@@H](F)CN5C)cc(F)c4C[C@H]3C[C@@H]12 | 0.063 (≈ 0.109 µM) | 0.063 (≈ 0.109 µM) | 4 (≈ 6.94 µM) | 1 (≈ 1.73 µM) | > 32 | 0.5 (≈ 0.867 µM) | 2 (≈ 3.47 µM) | 8 (≈ 13.9 µM) |
| CN(C)[C@@H]1C(O)=C(C(N)=O)C(=O)[C@@]2(O)C(O)=C3C(=O)c4c(O)c(NC(=O)[C@@H]5CC(F)(F)CN5C)cc(F)c4C[C@H]3C[C@@H]12 | 0.5 (≈ 0.841 µM) | 0.5 (≈ 0.841 µM) | > 32 | 1 (≈ 1.68 µM) | > 32 | 1 (≈ 1.68 µM) | 1 (≈ 1.68 µM) | > 32 |
| CN(C)[C@@H]1C(O)=C(C(N)=O)C(=O)[C@@]2(O)C(O)=C3C(=O)c4c(O)c(NC(=O)[C@@H]5CCCCN5)cc(F)c4C[C@H]3C[C@@H]12 | 0.031 (≈ 0.0555 µM) | 0.063 (≈ 0.113 µM) | 0.5 (≈ 0.895 µM) | 0.25 (≈ 0.448 µM) | 8 (≈ 14.3 µM) | 0.5 (≈ 0.895 µM) | 1 (≈ 1.79 µM) | 2 (≈ 3.58 µM) |
| CN(C)[C@@H]1C(O)=C(C(N)=O)C(=O)[C@@]2(O)C(O)=C3C(=O)c4c(O)c(NC(=O)[C@@H]5CCCCN5C)cc(F)c4C[C@H]3C[C@@H]12 | 0.13 (≈ 0.227 µM) | 0.25 (≈ 0.437 µM) | 0.5 (≈ 0.873 µM) | 1 (≈ 1.75 µM) | > 32 | 2 (≈ 3.49 µM) | 8 (≈ 14 µM) | 2 (≈ 3.49 µM) |
| CN(C)[C@@H]1C(O)=C(C(N)=O)C(=O)[C@@]2(O)C(O)=C3C(=O)c4c(O)c(NC(=O)[C@H]5CCCCN5)cc(F)c4C[C@H]3C[C@@H]12 | 0.5 (≈ 0.895 µM) | 0.5 (≈ 0.895 µM) | 4 (≈ 7.16 µM) | 2 (≈ 3.58 µM) | > 32 | 2 (≈ 3.58 µM) | 2 (≈ 3.58 µM) | 16 (≈ 28.6 µM) |
| CN(C)[C@@H]1C(O)=C(C(N)=O)C(=O)[C@@]2(O)C(O)=C3C(=O)c4c(O)c(NC(=O)c5cccn5C)cc(F)c4C[C@H]3C[C@@H]12 | 8 (≈ 14.4 µM) | 8 (≈ 14.4 µM) | > 32 | 0.5 (≈ 0.902 µM) | > 32 | 0.25 (≈ 0.451 µM) | 0.5 (≈ 0.902 µM) | > 32 |
| CN(C)c1cc(F)c2c(c1O)C(=O)C1=C(O)[C@]3(O)C(=O)C(C(N)=O)=C(O)[C@@H](N(C)C)[C@@H]3C[C@@H]1C2 | 0.25 (≈ 0.526 µM) | 4 (≈ 8.41 µM) | 4 (≈ 8.41 µM) | 4 (≈ 8.41 µM) | 32 (≈ 67.3 µM) | 1 (≈ 2.1 µM) | 4 (≈ 8.41 µM) | 8 (≈ 16.8 µM) |
| Cc1cc(C(=O)Nc2cc(F)c3c(c2O)C(=O)C2=C(O)[C@]4(O)C(=O)C(C(N)=O)=C(O)[C@@H](N(C)C)[C@@H]4C[C@@H]2C3)no1 | 2 (≈ 3.59 µM) | 2 (≈ 3.59 µM) | > 32 | 0.5 (≈ 0.898 µM) | > 32 | 0.25 (≈ 0.449 µM) | 0.5 (≈ 0.898 µM) | > 32 |
| CN(C)[C@@H]1C(O)=C(C(N)=O)C(=O)[C@@]2(O)C(O)=C3C(=O)c4c(O)c(NC(=O)c5ccn(C)n5)cc(F)c4C[C@H]3C[C@@H]12 | 1 (≈ 1.8 µM) | 2 (≈ 3.6 µM) | > 32 | 1 (≈ 1.8 µM) | > 32 | 0.5 (≈ 0.9 µM) | 0.5 (≈ 0.9 µM) | > 32 |
| CN(C)[C@@H]1C(O)=C(C(N)=O)C(=O)[C@@]2(O)C(O)=C3C(=O)c4c(O)c(NC(=O)[C@@H]5CCN5)cc(F)c4C[C@H]3C[C@@H]12 | 0.16 (≈ 0.302 µM) | 0.031 (≈ 0.0584 µM) | 0.25 (≈ 0.471 µM) | 0.5 (≈ 0.942 µM) | 16 (≈ 30.2 µM) | 0.25 (≈ 0.471 µM) | 0.13 (≈ 0.245 µM) | 1 (≈ 1.88 µM) |
